Only some compounds are listed: those with a hit (about 2% of all), similar ones and a draw of the others.
CAL PDZ FP-1 – blocks peptide binding to human CAL PDZ domain; purified CAL PDZ, TMR-peptide fluorescence polarization, 1 h; Q9HD26; inhibition, % at 20 µM; 330,000 tested, 0.02% active;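 active = highest replicate inhibition of at least 40%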
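Material – purified CerCALP PDZ construct · Detection – FP readout, S and P plane fluorescence · Measure – percent inhibition from loss of millipolarization · Controls – unlabelled peptide for full inhibition, DMSO wells as neutral · Probe or stimulus – TMR-labelled reporter peptide T*-PRC34 bound in PDZ groove · Times – 1 h at RT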
NTR1 agonist – agonists of human neurotensin receptor NTR1. NTR1-U2OS beta-arrestin-GFP spot imaging, agonist mode. activation, % at 20 µM. 330,000 tested, 0.17% active. AID 493036;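 active = activation at or above 40% of the spot to cytoplasm intensity ratio, with at least 20 cells analyzed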
Target sequence (P30989 whole entry, looked up): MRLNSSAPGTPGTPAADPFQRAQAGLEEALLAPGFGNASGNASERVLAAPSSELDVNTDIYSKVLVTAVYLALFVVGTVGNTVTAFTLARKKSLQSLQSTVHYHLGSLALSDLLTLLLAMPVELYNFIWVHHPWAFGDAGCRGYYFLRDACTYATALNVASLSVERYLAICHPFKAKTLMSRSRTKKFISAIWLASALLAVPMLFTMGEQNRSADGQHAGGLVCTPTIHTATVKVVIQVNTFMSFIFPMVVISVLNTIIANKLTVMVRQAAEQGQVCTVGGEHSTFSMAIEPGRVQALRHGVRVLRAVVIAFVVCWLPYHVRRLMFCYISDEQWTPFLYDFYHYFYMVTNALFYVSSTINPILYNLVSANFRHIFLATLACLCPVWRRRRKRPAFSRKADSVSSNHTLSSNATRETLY
CAL PDZ FP-2 – inhibitors of human CAL PDZ peptide binding; AID 602252; 300,000 tested, 0.92% active; Q9HD26; inhibition, % at 24.9 µM; purified CAL PDZ, TMR-peptide fluorescence polarization, 1 h;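 active = mean inhibition of at least 30% with at least half of replicates also reaching 30%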
dFosB activator – mouse delta FosB homodimer activation; P13346; purified delta FosB, TAMRA-CDK5 oligo fluorescence polarization; percent of positive-control signal above neutral wells; activation, % at 25 µM; 340,000 tested, 0.99% active; AID 493131;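 active = mean activation above about 17%, with every replicate also reaching it, limit read from the data, passing the limit was not always enough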
PKA-R2B activ – activates the human PKA-R2B holoenzyme complex; P22694+P31323; PKA-R2B holoenzyme dissociation, Cy5-IP20 fluorescence polarization; R2B truncated from residue 108, S112A mutant; 0% DMSO only, 100% 113 µM cGMP; activation, % at 11.4 µM; 340,000 tested, 0.079% active;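 active = activation above a cutoff set at the mean over all compounds plus 3 SD, cut at about 18% in these data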;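 note: higher means more holoenzyme dissociation and a rise in polarization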
PKA-R1A act – activates the PKA-R1A holoenzyme complex | P00514+P68181 | activation, % at 11.4 µM | PKA-R1A dissociation, Cy5-IP20 fluorescence polarization; scaled: DMSO 0%, 113 µM cGMP 100% | AID 504707 | 340,000 tested, 0.083% active;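 active = percent activation above the mean of all tested compounds plus 3 SD, cut at about 19% in these data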;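 note: higher means more PKAc released from R1A so a rise in polarization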
Hits are given with their value.

O=C1C2C3C=CC(O3)C2C(=O)N1N=Cc1cccc2ccccc12 (centres undefined) was read as CAL PDZ FP-1 inactive, CAL PDZ FP-2 112, dFosB activator inactive, PKA-R2B activ inactive and PKA-R1A act inactive.
Screening Cc1ccc(CNC(=O)c2ccc(Cl)c(S(=O)(=O)N3CCCCC3)c2)cc1 returned CAL PDZ FP-1 inactive, NTR1 agonist inactive, CAL PDZ FP-2 inactive, dFosB activator inactive, PKA-R2B activ inactive and PKA-R1A act inactive.
For CCCN(C(=O)COC(=O)CCOc1ccc(C)cc1)c1c(N)n(Cc2ccccc2)c(=O)[nH]c1=O the results were CAL PDZ FP-1 inactive, NTR1 agonist inactive, CAL PDZ FP-2 inactive, dFosB activator inactive, PKA-R2B activ inactive and PKA-R1A act inactive.
N#CC(c1cccc([N+](=O)[O-])c1)C(CC(=O)c1ccccc1)c1ccccc1 (centres undefined) was read as PKA-R2B activ inactive and PKA-R1A act inactive.
`CCOC(=O)C1=C(c2ccccc2)NC(=O)NC1c1ccsc1` (centres undefined) gave CAL PDZ FP-1 inactive, NTR1 agonist inactive, dFosB activator inactive, PKA-R2B activ inactive and PKA-R1A act inactive.
COc1ccccc1-c1c(C)nn2c(N)c(-c3ccccc3)cnc12 was read as NTR1 agonist inactive, CAL PDZ FP-2 69, dFosB activator inactive, PKA-R2B activ inactive and PKA-R1A act inactive.
COC(CNC(=O)CNC(=S)N(Cc1ccccc1)Cc1cccnc1)OC was read as CAL PDZ FP-1 inactive, NTR1 agonist inactive, CAL PDZ FP-2 84, dFosB activator inactive, PKA-R2B activ inactive and PKA-R1A act inactive.
For Cc1ccc(-c2nn(-c3ccccc3)c3[nH]c(=O)c(CNCc4ccccc4)cc23)cc1 the results were CAL PDZ FP-1 inactive, NTR1 agonist inactive, CAL PDZ FP-2 inactive, dFosB activator 21.4, PKA-R2B activ inactive and PKA-R1A act inactive.
Screening COC(=O)CSc1nnc(CNC(=O)c2ccc(OC)c(OC)c2)n1C returned CAL PDZ FP-1 inactive, NTR1 agonist inactive, CAL PDZ FP-2 38, dFosB activator inactive, PKA-R2B activ inactive and PKA-R1A act inactive.
Cc1ccccc1C1(O)c2ccccc2-c2ccccc21 was read as PKA-R2B activ inactive and PKA-R1A act inactive.
Screening O=C(Nc1ccc2oc(-c3ccccc3Cl)nc2c1)c1cncc(Br)c1 returned CAL PDZ FP-1 inactive, NTR1 agonist inactive, CAL PDZ FP-2 inactive, dFosB activator 64, PKA-R2B activ inactive and PKA-R1A act inactive.
Screening O=C(Nc1ccc(NC(=O)c2cccc([N+](=O)[O-])c2)cc1)c1cccc([N+](=O)[O-])c1 returned CAL PDZ FP-1 inactive, NTR1 agonist inactive, CAL PDZ FP-2 inactive, dFosB activator inactive, PKA-R2B activ inactive and PKA-R1A act inactive.
Screening Cc1ccc(NC(=S)N(CCN2CCOCC2)Cc2cc3cc4c(cc3[nH]c2=O)OCO4)cc1 returned CAL PDZ FP-1 inactive, NTR1 agonist inactive, CAL PDZ FP-2 52, dFosB activator inactive, PKA-R2B activ inactive and PKA-R1A act inactive.
C=CCNC(=O)C1CC(=O)N(c2ccc(OCC(=O)Nc3cccc(OC)c3)cc2)C1 (centres undefined) was read as CAL PDZ FP-1 inactive, NTR1 agonist inactive, CAL PDZ FP-2 inactive, dFosB activator inactive, PKA-R2B activ inactive and PKA-R1A act inactive.
Screening CN1/C(=C\C=C2/SC(=S)NC2=O)C(C)(C)c2ccccc21 returned CAL PDZ FP-1 inactive, NTR1 agonist inactive, CAL PDZ FP-2 inactive, dFosB activator 70, PKA-R2B activ inactive and PKA-R1A act inactive.
CC(CNC(=O)c1ccccc1Cl)c1ccccc1 (centres undefined) was read as NTR1 agonist inactive, CAL PDZ FP-2 inactive, dFosB activator inactive, PKA-R2B activ inactive and PKA-R1A act inactive.
`CN(/N=C/c1ccc(N(C)C)cc1)C1=NS(=O)(=O)c2ccccc21` gave CAL PDZ FP-1 inactive, NTR1 agonist inactive, CAL PDZ FP-2 inactive, dFosB activator inactive, PKA-R2B activ inactive and PKA-R1A act inactive.
O=C(Nc1ccc(NS(=O)(=O)c2ccccc2)cc1)c1ccccc1 was read as CAL PDZ FP-1 inactive, NTR1 agonist inactive, CAL PDZ FP-2 inactive, dFosB activator inconclusive, PKA-R2B activ inactive and PKA-R1A act inactive.
CC(C)(C)c1ccc(C(=O)NNc2ncccc2-n2cccc2)cc1 was read as CAL PDZ FP-1 inactive, NTR1 agonist inactive, CAL PDZ FP-2 169.5, dFosB activator inactive, PKA-R2B activ inactive and PKA-R1A act inactive.
Oc1ccc(Nc2nc(N3CCCC3)c3ccccc3n2)cc1 was read as CAL PDZ FP-1 inactive, NTR1 agonist inactive, CAL PDZ FP-2 inactive, dFosB activator 79.9, PKA-R2B activ inactive and PKA-R1A act inactive.
Screening CCN1CCN(C(c2cc(OC)ccc2OC)c2nnnn2Cc2ccccc2)CC1 (centres undefined) returned CAL PDZ FP-1 inactive, NTR1 agonist inactive, CAL PDZ FP-2 54, dFosB activator inactive, PKA-R2B activ inactive and PKA-R1A act inactive.
Screening COc1ccncc1-c1ccc(C2=CC(=O)CC(C)(C)C2=O)cc1 returned PKA-R2B activ inactive and PKA-R1A act inactive.
CCn1c(COc2cccc3ccccc23)nnc1SCC(N)=O was read as CAL PDZ FP-1 inactive, NTR1 agonist inactive, CAL PDZ FP-2 52, dFosB activator inactive, PKA-R2B activ inactive and PKA-R1A act inactive.
CCOC(=O)C1CCN(c2c(NCCN(CC)c3ccccc3)c(=O)c2=O)CC1 was read as CAL PDZ FP-1 inactive, NTR1 agonist inactive, CAL PDZ FP-2 54.2, dFosB activator inactive, PKA-R2B activ inactive and PKA-R1A act inactive.
For CCc1cc(-c2nnn(-c3cc(C(C)C)ccc3C)c2CC)ccc1-c1cn(CCc2c[nH]c3ccccc23)nn1 the results were PKA-R2B activ inactive and PKA-R1A act inactive.
Screening COc1ccc(/C=C(\NC(=O)c2ccc(C)cc2)C(=O)NCCCn2ccnc2)cc1OC returned CAL PDZ FP-1 inactive, NTR1 agonist inactive, CAL PDZ FP-2 inactive, dFosB activator inactive, PKA-R2B activ inactive and PKA-R1A act inactive.
Screening O=[N+]([O-])c1cnccc1Nc1ccc(Cl)cc1 returned CAL PDZ FP-1 inactive, NTR1 agonist inactive, CAL PDZ FP-2 75, dFosB activator inactive, PKA-R2B activ inactive and PKA-R1A act inactive.
For O=C1CC(c2cc(Br)ccc2F)c2cc3c(cc2N1)CCC3 (centres undefined) the results were CAL PDZ FP-1 inactive, NTR1 agonist inactive, dFosB activator 41, PKA-R2B activ inactive and PKA-R1A act inactive.
For Cc1ccc(NC(=O)CN2C(=O)NC3(CCCc4ccccc43)C2=O)c([N+](=O)[O-])c1 (centres undefined) the results were CAL PDZ FP-1 inactive, NTR1 agonist inactive, CAL PDZ FP-2 inactive, dFosB activator inactive, PKA-R2B activ inactive and PKA-R1A act inactive.
For COc1ccc(C(=O)Nc2nnc(CC(=O)N/N=C/c3ccc(O)cc3O)s2)cc1 the results were CAL PDZ FP-1 inactive, NTR1 agonist inactive, CAL PDZ FP-2 inactive, dFosB activator 36, PKA-R2B activ inactive and PKA-R1A act inactive.

From PubChem BioAssay
